The RNAGym collection of RNA variant scans (doi:10.1126/science.aae0568)
This sample holds only a part of the variants without activity.

B1: tRNA (parent)
chain: GUUCCGUUGGCGUAAUGGUAACGCGUCUCCCUCCUAAGGAGAAGACUGCGGGUUCGAGUCCCGUACGGAACG

Variants of: B1
Assay: yeast fitness relative to wild type (ratio to wild type); higher = fitter; tRNA-Arg(CCU), competitive growth, 37 C, YPD
Procedure, shortened: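 A pool of Saccharomyces cerevisiae strains, each with a tRNA-Arg(CCU) gene variant at the native genomic locus, was competed in YPD at 37°C for 24 hours across six parallel replicates. The variants had been chemically synthesised at a 3% per-site mutation rate over 69 sites, and gene amplicons before and after competition were read by 100-nucleotide paired-end sequencing. Darwinian fitness relative to wild type rested on changes in genotype frequencies. Genotypes required ≥ 100 starting reads, and estimates < 0.5 were set to 0.5.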
In the case of U13C A21C C55U A69C, the yeast fitness is reported as ≤ 0.5. Work on U13C U47C C62U yielded a yeast fitness of 0.715. With U13C C31G A40C A42G G51A the yeast fitness was 0.578. In the case of U13C G23C A36C G39A, the yeast fitness is reported as 0.611. U13G A57C gave a yeast fitness of 0.599. Work on U13A U28A U47G yielded a yeast fitness of 0.528. For U13C U16C A57G G68A A69G, the yeast fitness was ≤ 0.5. A14C A15C C34G A43C C49A gave a yeast fitness of 0.627. Variant U13G A42C U64C has a yeast fitness of 0.715. U13C A20G C31U showed a yeast fitness of 0.777. With U13C U19C U26C C31A C61G the yeast fitness was ≤ 0.5. In the case of U13A G50U G68C, the yeast fitness is reported as 0.515. U13A G50C U59A gave a yeast fitness of 0.594. With U13C A15U C46A C66U the yeast fitness was ≤ 0.5. Work on U13C G18C G50C A57U C62U yielded a yeast fitness of 0.578. In the case of U13C C29A G51C G63A, the yeast fitness is reported as ≤ 0.5. With U13G C27U G44A A57U the yeast fitness was ≤ 0.5. A14C A40C U64C gave a yeast fitness of 0.622. With U13G G48A the yeast fitness was 0.986. Work on U13C C24G U26A C55G C66A yielded a yeast fitness of 0.561. With U13C A57U C62U the yeast fitness was ≤ 0.5. In the case of U13C C27U C31A U35C C55G C66U A70C, the yeast fitness is reported as ≤ 0.5. In the case of U13C A37G C49G C55U G56C G68A, the yeast fitness is reported as ≤ 0.5. Work on U13C A45C G56A yielded a yeast fitness of 0.743. For U13C C34U G48C C61U G67A, the yeast fitness was ≤ 0.5. U13C G48C A65G showed a yeast fitness of 0.655. In the case of U13C G18C G52C G56A, the yeast fitness is reported as ≤ 0.5. In the case of U13C U26C C27G C34U A37U A43G A45G C46U, the yeast fitness is reported as ≤ 0.5. With U13A U28A C31U G39A A57G the yeast fitness was ≤ 0.5. U13C U28G U54A C62A gave a yeast fitness of 0.624. With A14C A42U C55G the yeast fitness was ≤ 0.5. Work on U13C C49A yielded a yeast fitness of 0.795. Work on U13C C31U U47G yielded a yeast fitness of 0.562. In the case of A14C A42U G44C, the yeast fitness is reported as ≤ 0.5. For U13C A14C A45U C66U, the yeast fitness was ≤ 0.5. In the case of U13C C22G C27A G51C, the yeast fitness is reported as ≤ 0.5. For A14C A45U G50C G68C, the yeast fitness was ≤ 0.5. In the case of U13C G52C U53A C55G A69U, the yeast fitness is reported as ≤ 0.5. In the case of U13C G44C G58A G68A, the yeast fitness is reported as 0.572. U13G A21C showed a yeast fitness of 0.611. With U13G A21G the yeast fitness was 0.895. U13C C29G C62U A69C gave a yeast fitness of 0.537. With A14C A43G A69C the yeast fitness was ≤ 0.5. With U13C G52A C55G A69U the yeast fitness was ≤ 0.5. With U13G U28G C61U the yeast fitness was 0.523. Work on U13C G58C A69U yielded a yeast fitness of 0.7. For A14C A15C A21U A57G, the yeast fitness was ≤ 0.5. U13A G48A showed a yeast fitness of 1.03. Work on U13G A37C yielded a yeast fitness of 0.65. Work on A14C A69G yielded a yeast fitness of 0.692. In the case of A14C A15G A42G, the yeast fitness is reported as 0.738. With U13C U26C C31U the yeast fitness was 0.784. For U13C G51C C66A, the yeast fitness was ≤ 0.5. For U13C A14G C24G G52A C55G A69U, the yeast fitness was ≤ 0.5. With U13C C31U C55G G67C the yeast fitness was ≤ 0.5. In the case of U13A G52A C55U, the yeast fitness is reported as ≤ 0.5. For A14C A21C C27U, the yeast fitness was ≤ 0.5. For U13C A20C A40G, the yeast fitness was ≤ 0.5. With U13C A14C U16C U64C A65C the yeast fitness was ≤ 0.5. U13C A43C showed a yeast fitness of 1.28. Variant U13C A43U has a yeast fitness of 1.04. With A14C A21C C24U A36U A43U G58C the yeast fitness was ≤ 0.5. A14C A65G A69U showed a yeast fitness of 0.634. In the case of A14C A43U C61U, the yeast fitness is reported as ≤ 0.5. U13A U16A A43C showed a yeast fitness of 0.564. U13G U26A showed a yeast fitness of 0.987. For U13G U28A C49A C55U C60U C61U, the yeast fitness was ≤ 0.5. With U13G G39C the yeast fitness was 0.735. In the case of U13G G44A A57U, the yeast fitness is reported as 0.617. For U13G C24A C46G G52A, the yeast fitness was ≤ 0.5. For U13G U26G G52A, the yeast fitness was ≤ 0.5. For U13C C29A, the yeast fitness was 0.618. With U13G U54A G68C the yeast fitness was ≤ 0.5. A14C A20G C27U U64A G67A gave a yeast fitness of 0.566. For U13C C30G C31A, the yeast fitness was ≤ 0.5. For U13C C24G C30A U47C, the yeast fitness was ≤ 0.5. In the case of A14C A42C C49A A70U, the yeast fitness is reported as 0.588. For U13A G41A G68C, the yeast fitness was 0.504. In the case of U13G C24U A36G U47C G50A, the yeast fitness is reported as 0.518. U13G C24G A36C A40U G48A gave a yeast fitness of 0.525. For U13C A14G C24G C49G A69G, the yeast fitness was ≤ 0.5. Work on U13G G38A yielded a yeast fitness of 0.781. With U13C A14U C31G G50A A65C the yeast fitness was 0.531. For U13G C22G, the yeast fitness was 0.809. U13G C22U showed a yeast fitness of 0.972. For U13G C24G G51A, the yeast fitness was ≤ 0.5. With U13C C27U A69U A70C the yeast fitness was ≤ 0.5. U13G G63C showed a yeast fitness of 0.696. Variant U13G A65U has a yeast fitness of 0.896. U13C A21C G50A gave a yeast fitness of 0.509. Work on U13G C29U G48A G56A yielded a yeast fitness of 0.55. In the case of U13G U28A C30A C61G, the yeast fitness is reported as ≤ 0.5. In the case of U13C A21G C31G U47C, the yeast fitness is reported as 0.555. Variant U13C C46U has a yeast fitness of 0.886. With A14C A37C U54C the yeast fitness was ≤ 0.5. For U13G A45U C55G, the yeast fitness was ≤ 0.5. With U13C A36U C62U G63C A70C the yeast fitness was ≤ 0.5. With U13C U54A C60U the yeast fitness was ≤ 0.5. In the case of U13G U35G A40G C61A, the yeast fitness is reported as ≤ 0.5. Variant U13G A40G U47C A69U has a yeast fitness of 0.653. For U13G A20U U53C C62U, the yeast fitness was ≤ 0.5. U13C G25A C31U G38C gave a yeast fitness of 0.659. In the case of A14C A15U C62G, the yeast fitness is reported as ≤ 0.5. With U13G G68A the yeast fitness was 0.798. U13G U28C showed a yeast fitness of 0.867. With U13G U28G the yeast fitness was 0.59. In the case of U13G G39C C49G A65G, the yeast fitness is reported as ≤ 0.5. With U13G A42G the yeast fitness was 0.733. For U13C G51A A65C, the yeast fitness was ≤ 0.5. In the case of U13C A20C A21C C46G, the yeast fitness is reported as ≤ 0.5. U13C G50U showed a yeast fitness of 0.81. With U13G C30A the yeast fitness was 0.715. In the case of A14C A36U G38A A65C, the yeast fitness is reported as ≤ 0.5. In the case of U13C A14U U32C, the yeast fitness is reported as 0.53. With U13G U16A C24U G44A C49G the yeast fitness was ≤ 0.5. With U13C C33U A45G G50A C66A G68A A70U the yeast fitness was ≤ 0.5. For U13C A36C U47C G67U, the yeast fitness was ≤ 0.5. U13C U26A gave a yeast fitness of 0.982. In the case of U13C C31U G50C, the yeast fitness is reported as ≤ 0.5. With U13G C27A C30A A57C the yeast fitness was ≤ 0.5. In the case of U13G C31A U54C A57U, the yeast fitness is reported as ≤ 0.5. In the case of U13G C31A, the yeast fitness is reported as 0.833. In the case of A14C A20C, the yeast fitness is reported as 0.533. Work on U13C G25C C31G yielded a yeast fitness of 0.877. With U13A U28C C55U the yeast fitness was 0.741. In the case of U13C C29A C33A U35C G51A, the yeast fitness is reported as ≤ 0.5. In the case of U13G A45C G48A, the yeast fitness is reported as 0.898. In the case of U13C A14G A45G, the yeast fitness is reported as ≤ 0.5. For U13G A20U A42G U59A A65G, the yeast fitness was ≤ 0.5. With U13C U19A A42C G50C the yeast fitness was 0.619. Variant U13C C33U has a yeast fitness of 0.744. For U13C U28A C62U C66A, the yeast fitness was ≤ 0.5. Variant U13C A36C A43C C60A has a yeast fitness of 0.566. With U13G U26G C33G U47A the yeast fitness was 0.602. With U13C C27G A36G U54G the yeast fitness was ≤ 0.5. For U13C A15U G23A C33A A42G G56A, the yeast fitness was ≤ 0.5. For U13G A21U C22G U26C U35A A65G A70C, the yeast fitness was ≤ 0.5. Variant U13A G58A has a yeast fitness of 1.06. For U13C G58C, the yeast fitness was 0.922. U13C G58A gave a yeast fitness of 0.891. U13G U32A C46U showed a yeast fitness of 0.577. Variant U13C C62G has a yeast fitness of 0.804. With U13A U35C C46U C55G the yeast fitness was ≤ 0.5. With U13A U53A the yeast fitness was 0.59. U13C G25C C61U showed a yeast fitness of 1.14. With U13G G58C G67C the yeast fitness was 0.603. With U13C C31U A57G U64A C66A A69C the yeast fitness was ≤ 0.5. In the case of A14C A40C G68A, the yeast fitness is reported as ≤ 0.5. For A14C A57U C61U, the yeast fitness was ≤ 0.5. Work on U13A U28G G50C A57U C62A yielded a yeast fitness of 0.931. In the case of A14C A15G, the yeast fitness is reported as 0.675. For U13C A15G A21G U47G A65C, the yeast fitness was ≤ 0.5. Variant U13C G52A A69U has a yeast fitness of 0.689. Variant U13G A40U has a yeast fitness of 0.945. U13G A43G showed a yeast fitness of 0.902. In the case of A14C A36U C60U A69U, the yeast fitness is reported as ≤ 0.5. In the case of U13G U32G A45G C49U A70U, the yeast fitness is reported as ≤ 0.5. Work on U13C C55G yielded a yeast fitness of 0.645. Work on U13C C22G G68C yielded a yeast fitness of 0.542. With U13C C22G G68U the yeast fitness was ≤ 0.5. For U13C C24G C49G, the yeast fitness was ≤ 0.5. In the case of U13C C31G, the yeast fitness is reported as 0.933. For U13A U53A C61U, the yeast fitness was ≤ 0.5. For U13C A20G G39A G48C, the yeast fitness was ≤ 0.5. With U13G A21U C22G U35A A65G the yeast fitness was ≤ 0.5. For U13G U35G A40G, the yeast fitness was 0.676. With U13G A36G G68C the yeast fitness was ≤ 0.5.
